# According to ChEMBL document CHEMBL1128256, “Synthesis, biological evaluation, and structure analysis of a series of new 1,5-anhydrohexitol nucleosides” (J Med Chem, 1995):
# Tests used:
# HEL [1] = assay: Tested for the inhibitory concentration required to reduce cytomegalovirus (CMV) strain AD-169 plaque formation by 50%.; type: functional, cell-based; details: Homo sapiens
# Summary of the method: (§1)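 Virus plaque formation assay in human embryonic lung (HEL) cells seeded in 96-well trays. Targets were TK+ VZV (Oka, YS), TK- VZV (07/1, YS/R) and CMV (AD169, Davis). Value is the concentration that reduces plaque number by 50%. Cytotoxicity in HEL cells was taken as the concentration that reduces cell growth by 50%.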
# HEL [2] = assay: Tested for the cytotoxic concentration, required to reduce cell growth by 50% in human embryonic lung (HEL) cells.; type: functional; summary of the method: as §1
# HEL [3] = assay: Tested for the inhibitory concentration required to reduce cytomegalovirus (CMV) strain Davis plaque formation by 50%.; type: functional, cell-based; details: Homo sapiens; summary of the method: as §1
# E6SM [4] = assay: Tested for the minimum inhibitory concentration required to reduce herpes simplex virus type 2 (HSV-2) strain 196 induced cytopathogenicity by 50%.; type: functional; details: Homo sapiens
# Summary of the method: (§2)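 Inhibition of virus-induced cytopathogenicity in human embryonic skin-muscle (E6SM) fibroblasts seeded in 96-well trays. Viruses were HSV-1 (KOS, F, McIntyre), TK- HSV-1 B2006, TK-/TK+ HSV-1 clinical isolate VMW-1837 and HSV-2 (G, 196, Lyons). […] MCC is the lowest concentration giving microscopically detectable alteration of normal cell morphology; highest concentration tested was 400 µg/mL.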
# E6SM [5] = assay: Tested for the minimum inhibitory concentration required to reduce herpes simplex virus type 1 (HSV-1) strain KOS induced cytopathogenicity by 50%.; type: functional; details: Homo sapiens; summary of the method: as §2
# E6SM [6] = assay: Tested for the minimum cytotoxic concentration required to cause a microscopically detectable alteration of normal cell morphology in human embryonic skin muscle (E6SM) fibroblast cell cultures.; type: functional; summary of the method: as §2
# HEL [7] = assay: Tested for the inhibitory concentration required to reduce thymidine kinase plus Varicella-Zoster virus (TK+ VZV) strain OKA plaque formation by 50%.; type: functional, cell-based; details: Homo sapiens; summary of the method: as §1
# E6SM [8] = assay: Tested for the minimum inhibitory concentration required to reduce herpes simplex virus type 2 (HSV-2) strain G induced cytopathogenicity by 50%.; type: functional; details: Homo sapiens; summary of the method: as §2
# HEL [9] = assay: Tested for the inhibitory concentration required to reduce thymidine kinase deficient Varicella-Zoster virus (TK- VZV) strain YS/R plaque formation by 50%.; type: functional, cell-based; details: Homo sapiens
# HEL [10] = assay: Tested for the inhibitory concentration required to reduce thymidine kinase plus Varicella-Zoster virus (TK+ VZV) strain YS plaque formation by 50%; type: functional, cell-based; details: Homo sapiens; summary of the method: as §1
# E6SM [11] = assay: Tested for the minimum inhibitory concentration required to reduce herpes simplex virus type 1 (HSV-1) strain F induced cytopathogenicity by 50%.; type: functional; details: Homo sapiens; summary of the method: as §2
# E6SM [12] = assay: Tested for the minimum inhibitory concentration required to reduce herpes simplex virus type 2 (HSV-2) strain Lyons induced cytopathogenicity by 50%.; type: functional; details: Homo sapiens; summary of the method: as §2
# E6SM [13] = assay: Tested for the minimum inhibitory concentration required to reduce thymidine kinase deficient herpes simplex virus type 1 (TK- HSV-1) strain B2006 induced cytopathogenicity by 50%.; type: functional; details: Homo sapiens; summary of the method: as §2
# E6SM [14] = assay: Tested for the minimum inhibitory concentration required to reduce herpes simplex virus type 1 (TK- / TK + HSV-1) strain VMW-1837 induced cytopathogenicity by 50%.; type: functional; details: Homo sapiens; summary of the method: as §2
# HEL [15] = assay: Tested for the inhibitory concentration required to reduce thymidine kinase deficient Varicella-Zoster virus (TK- VZV) strain 07/1 plaque formation by 50%.; type: functional, cell-based; details: Homo sapiens
# E6SM [16] = assay: Tested for the minimum inhibitory concentration required to reduce herpes simplex virus type 1 (HSV-1) strain McIntyre induced cytopathogenicity by 50%.; type: functional; details: Homo sapiens; summary of the method: as §2
compound,measurement,setting,value
O=c1ccn(C2COC(CO)C(O)C2)c(=O)[nH]1 (stereo unspecified),IC50,HEL [1],> 40 µg/mL
same,CC50,HEL [2],> 50 µg/mL
same,IC50,HEL [3],> 40 µg/mL
same,MIC,E6SM [4],> 400 µg/mL
same,MIC,E6SM [5],> 400 µg/mL
same,MCC,E6SM [6],> 400 µg/mL
same,IC50,HEL [7],> 40 µg/mL
same,MIC,E6SM [8],> 400 µg/mL
same,IC50,HEL [9],> 40 µg/mL
same,IC50,HEL [10],> 40 µg/mL
same,MIC,E6SM [11],> 400 µg/mL
same,MIC,E6SM [12],> 400 µg/mL
same,MIC,E6SM [13],> 400 µg/mL
same,MIC,E6SM [14],> 400 µg/mL
same,IC50,HEL [15],> 40 µg/mL
same,MIC,E6SM [16],> 400 µg/mL
